The source made the active and inactive calls. The rule behind the calls is not given here.
How the values were obtained:
[1] = Inhibition of HIV1 Rev transfected in human HeLa cells after 48 hrs by duel luciferase reporter gene assay; format: cell-based; settings: Human immunodeficiency virus 1, HeLa
Outline: (§1)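 Analogous stably modified HeLa dual-luciferase system for Rev-RRE function, used as a specificity control; activity followed by luminescence up to 100 μM.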

[2] = test system: Human immunodeficiency virus 1; test: Antiviral activity against HIV1 Ba-L infected in PBMCs assessed as reverse transcriptase activity after 7 days by MTS assay; format: functional, organism-based; settings: Human immunodeficiency virus 1, Ba-L, 168 h
[3] = test system: Human immunodeficiency virus 1; test: Antiviral activity against HIV1 BCF02 infected in PBMCs assessed as reverse transcriptase activity after 7 days by XTT assay; format: functional, organism-based; settings: Human immunodeficiency virus 1, BCF02, 168 h
[4] = test system: Human immunodeficiency virus 1; test: Antiviral activity against HIV1 UG/92/029 infected in PBMCs assessed as reverse transcriptase activity after 7 days by XTT assay; format: functional, organism-based; settings: Human immunodeficiency virus 1, UG/92/029, 168 h
[5] = test system: Human immunodeficiency virus 1; test: Antiviral activity against HIV1 BR/93/020 infected in PBMCs assessed as reverse transcriptase activity after 7 days by XTT assay; format: functional, organism-based; settings: Human immunodeficiency virus 1, BR/93/020, 168 h
[6] = test system: Human immunodeficiency virus 1; test: Antiviral activity against HIV1 97ZA003 infected in PBMCs assessed as reverse transcriptase activity after 7 days by XTT assay; format: functional, organism-based; settings: Human immunodeficiency virus 1, 97ZA003, 168 h
[7] = test system: Human immunodeficiency virus 1; test: Antiviral activity against HIV1 CMU06 infected in PBMCs assessed as reverse transcriptase activity after 7 days by XTT assay; format: functional, organism-based; settings: Human immunodeficiency virus 1, CMU06, 168 h
[8] = biological target: Nucleic Acid; test: Inhibition of fluorescein labeled Tat-peptide binding to HIV1 TAR RNA after 60 mins by FRET assay; format: nucleic-acid assay, Human immunodeficiency virus 1
Outline: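 Competition assay: inhibition of association between TAR RNA and a fluorescently labeled Tat-derived peptide, read by fluorescence; IC50 values derived.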

[9] = test system: Nucleic Acid; test: Induction of aggregation of 32P labeled HIV1 TAR RNA after 60 mins by native gel electrophoresis; format: nucleic-acid assay, Human immunodeficiency virus 1
[10] = biological target: Nucleic Acid; test: Inhibition of fluorescein labeled Rev binding to HIV1 RRE RNA assessed as decrease of fluorescent anisotropy at 20 uM after 1 hour by fluorescence polarization-based assay; format: nucleic-acid assay, Human immunodeficiency virus 1
Outline: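 Competition assay tracking Rev binding to RRE by fluorescence; tested up to 20 μM.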

[11] = test system: PBMC; test: Cytotoxicity against human PBMC cells by XTT assay; format: cell-based
[12] = test system: Human immunodeficiency virus 1; test: Antiviral activity against HIV1 HT/92/599 infected in PBMCs assessed as reverse transcriptase activity after 7 days by XTT assay; format: functional, organism-based; settings: Human immunodeficiency virus 1, HT/92/599, 168 h
[13] = test system: Human immunodeficiency virus 1; test: Inhibition of HIV1 viral entry into the human TZM-bl cells assessed as decrease of luminescence at 25 uM after 18 hrs by luciferase reporter gene assay; format: functional, organism-based
Outline: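 Viral entry checked in TZM-bl cells with a cell-based entry inhibition assay at concentrations up to 25 μM.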

[14] = test system: Human immunodeficiency virus 1; test: Antiviral activity against HIV1 UG/92/001 infected in PBMCs assessed as reverse transcriptase activity after 7 days by XTT assay; format: functional, organism-based; settings: Human immunodeficiency virus 1, UG/92/001, 168 h
[15] = test system: Nucleic Acid; test: Selectivity for HIV1 TAR RNA over HIV1 RRE RNA; format: nucleic-acid assay; settings: Human immunodeficiency virus 1
[16] = Cytotoxicity in human HeLa cells transfected with HIV Rev-LTR by FITC-conjugated DAPI staining by fluorescence microscopy; format: cell-based; settings: read-out: TC50 (the source's name)
[17] = Cytotoxicity in human HeLa cells transfected with HIV Tat-LTR by FITC-conjugated DAPI staining by fluorescence microscopy; format: cell-based; settings: read-out: TC50 (the source's name)
[18] = test system: Human immunodeficiency virus 1; test: Antiviral activity against HIV1 JV1083 infected in PBMCs assessed as reverse transcriptase activity after 7 days by XTT assay; format: functional, organism-based; settings: Human immunodeficiency virus 1, JV1083, 168 h
[19] = test system: HeLa; test: Inhibition of HIV1 Rev transfected in human HeLa cells up to 100 uM after 48 hrs by duel luciferase reporter gene assay; format: cell-based; settings: Human immunodeficiency virus 1; outline: as §1

Row | Structure (SMILES) | IC50 [1] [µM] | IC50 [2] [µM] | EC50 [8] [µM] | IC50 [10] [µM] | IC50 [11] [µM] | CC50 [16] [µM] | CC50 [17] [µM] | other results
1 | NC(=O)CCNC[C@H](Cc1ccc(O)cc1)NC[C@H](Cc1ccc(O)cc1)NC[C@H](Cc1ccc(O)cc1)NC[C@H](Cc1ccc(O)cc1)NC[C@H](Cc1ccc(O)cc1)NC[C@@H](N)Cc1ccc(O)cc1 | 34 | 2 | 1.7 | > 20 | 76 | > 100 | > 100 | IC50 [3]: 18.9 µM; IC50 [4]: 6.7 µM; IC50 [5]: 4.7 µM; IC50 [6]: 27 µM; IC50 [7]: 19 µM; EC50 [9]: 40 µM; IC50 [12]: 8.8 µM; inhibition [13]: inactive; IC50 [14]: 6 µM; Selectivity Index [15]: 20; IC50 [18]: 13.1 µM
2 | NCCCC[C@@H](CN[C@H](CN[C@H](CN[C@H](CNCCC(N)=O)Cc1ccc(O)cc1)Cc1ccc(O)cc1)Cc1ccc(O)cc1)NC[C@H](Cc1ccc(O)cc1)NC[C@@H](N)Cc1ccc(O)cc1 | > 100 | 7 | 0.45 | – | 80 | > 100 | > 100 | –
3 | C[C@@H](CN[C@H](CN[C@H](CN[C@H](CN[C@H](CNCCC(N)=O)Cc1ccc(O)cc1)Cc1ccc(O)cc1)Cc1ccc(O)cc1)Cc1ccc(O)cc1)NC[C@@H](N)Cc1ccc(O)cc1 | – | – | 3.94 | – | – | – | – | –
4 | NC(=O)CCNC[C@H](Cc1ccc(O)cc1)NC[C@H](Cc1ccc(O)cc1)NC[C@H](Cc1ccc(O)cc1)NC[C@H](Cc1ccc(O)cc1)NC[C@H](Cc1ccc(O)cc1)NC[C@H](Cc1ccc(O)cc1)NC[C@@H](N)Cc1ccc(O)cc1 | – | – | 0.47 | – | – | – | – | –
5 | C[C@@H](CN[C@H](CNCCC(N)=O)Cc1ccc(O)cc1)NC[C@H](Cc1ccc(O)cc1)NC[C@H](Cc1ccc(O)cc1)NC[C@H](Cc1ccc(O)cc1)NC[C@@H](N)Cc1ccc(O)cc1 | – | – | 1.93 | – | – | – | – | –
6 | C[C@H](N)CN[C@@H](C)CN[C@@H](C)CN[C@@H](C)CN[C@@H](C)CN[C@H](CNCCC(N)=O)Cc1ccc(O)cc1 | – | – | 13.9 | – | – | – | – | –
7 | C[C@@H](CN[C@H](CN[C@H](CN[C@H](CNCCC(N)=O)Cc1ccc(O)cc1)Cc1ccc(O)cc1)Cc1ccc(O)cc1)NC[C@H](Cc1ccc(O)cc1)NC[C@H](Cc1ccc(O)cc1)NC[C@H](Cc1ccc(O)cc1)NC[C@@H](N)Cc1ccc(O)cc1 | – | – | 0.18 | – | – | – | 2.4 | –
8 | NCCCC[C@@H](CN[C@H](CNCCC(N)=O)Cc1ccc(O)cc1)NC[C@H](Cc1ccc(O)cc1)NC[C@H](CCCCN)NC[C@H](Cc1ccc(O)cc1)NC[C@@H](N)Cc1ccc(O)cc1 | – | – | 0.36 | – | – | – | 38 | –
9 | C[C@@H](CN[C@H](CN[C@H](CNCCC(N)=O)Cc1ccc(O)cc1)Cc1ccc(O)cc1)NC[C@H](Cc1ccc(O)cc1)NC[C@H](Cc1ccc(O)cc1)NC[C@@H](N)Cc1ccc(O)cc1 | – | – | 3.32 | – | – | – | – | –
10 | NC(=O)CCNC[C@H](Cc1ccc(O)cc1)NC[C@H](Cc1ccc(O)cc1)NC[C@H](Cc1ccc(O)cc1)NC[C@H](Cc1ccc(O)cc1)NC[C@@H](N)Cc1ccc(O)cc1 | > 100 | 9 | 2.96 | > 20 | 67 | > 100 | > 100 | EC50 [9]: 220 µM
11 | C[C@@H](CN[C@H](CN[C@H](CN[C@H](CNCCC(N)=O)Cc1ccc(O)cc1)Cc1ccc(O)cc1)Cc1ccc(O)cc1)NC[C@H](Cc1ccc(O)cc1)NC[C@H](Cc1ccc(O)cc1)NC[C@@H](N)Cc1ccc(O)cc1 | 60 | 4 | 0.5 | > 20 | 55 | > 100 | > 100 | IC50 [3]: 16.3 µM; IC50 [4]: 2.3 µM; IC50 [5]: 5.1 µM; IC50 [6]: 25 µM; IC50 [7]: 18.2 µM; IC50 [12]: 4.5 µM; inhibition [13]: inactive; IC50 [14]: 2.3 µM; IC50 [18]: 11.9 µM
12 | NC(=O)CCNC[C@H](Cc1ccc(O)cc1)NC[C@H](Cc1ccc(O)cc1)NC[C@@H](N)Cc1ccc(O)cc1 | > 100 | – | 83.8 | > 50 | – | > 100 | > 100 | EC50 [9]: 490 µM
13 | C[C@H](N)CN[C@H](CN[C@H](CN[C@H](CN[C@H](CN[C@H](CNCCC(N)=O)Cc1ccc(O)cc1)Cc1ccc(O)cc1)Cc1ccc(O)cc1)Cc1ccc(O)cc1)Cc1ccc(O)cc1 | – | – | 3.26 | – | – | – | – | –
14 | NCCCC[C@@H](CN[C@H](CNCCC(N)=O)Cc1ccc(O)cc1)NC[C@H](Cc1ccc(O)cc1)NC[C@H](CCCCN)NC[C@H](Cc1c[nH]c2ccccc12)NC[C@@H](N)Cc1ccc(O)cc1 | – | – | 0.24 | – | – | – | 12 | –
15 | NC(=O)CCNC[C@H](Cc1ccc(O)cc1)NC[C@H](Cc1ccc(O)cc1)NC[C@H](Cc1ccc(O)cc1)NC[C@H](Cc1ccc(O)cc1)NC[C@H](Cc1ccc(O)cc1)NC[C@H](Cc1ccc(O)cc1)NC[C@H](Cc1ccc(O)cc1)NC[C@@H](N)Cc1ccc(O)cc1 | – | – | 0.18 | – | – | – | – | –
16 | NCCCC[C@@H](CN[C@H](CN[C@H](CN[C@H](CNCCC(N)=O)Cc1ccc(O)cc1)Cc1ccc(O)cc1)Cc1ccc(O)cc1)NC[C@H](Cc1c[nH]c2ccccc12)NC[C@@H](N)Cc1ccc(O)cc1 | – | – | 0.3 | – | – | – | – | –
17 | NC(=O)CCNC[C@H](Cc1ccc(O)cc1)NC[C@H](Cc1ccc(O)cc1)NC[C@H](Cc1ccc(O)cc1)NC[C@@H](N)Cc1ccc(O)cc1 | – | 11 | 8.9 | > 20 | 46 | – | – | EC50 [9]: 450 µM
18 | C[C@@H](CN[C@H](CN[C@H](CN[C@H](CNCCC(N)=O)Cc1ccc(O)cc1)Cc1ccc(O)cc1)Cc1ccc(O)cc1)NC[C@H](Cc1ccc(O)cc1)NC[C@@H](N)Cc1ccc(O)cc1 | > 100 | 5 | 1.63 | > 20 | 56 | > 100 | > 100 | IC50 [3]: 20.1 µM; IC50 [4]: 4.5 µM; IC50 [5]: 7.5 µM; IC50 [6]: 32 µM; IC50 [7]: 7.7 µM; IC50 [12]: 12.7 µM; inhibition [13]: inactive; inhibition [19]: inactive; IC50 [14]: 5.1 µM; Selectivity Index [15]: 20; IC50 [18]: 17.8 µM

From ChEMBL document CHEMBL1153724, “Multivalent binding oligomers inhibit HIV Tat-TAR interaction critical for viral replication” (Bioorg Med Chem Lett, 2009)
